# From ChEMBL document CHEMBL2412990, “Synthesis and pharmacological evaluation of new N-phenylpiperazine derivatives designed as homologues of the antipsychotic lead compound LASSBio-579” (Eur J Med Chem, 2013)
# pKi: −log10 of the molar value.
# What was measured:
# [1] = target: Muscarinic acetylcholine receptor (Rattus norvegicus) (UniProt P08482+P08483+P08485+P08911+P10980); assay: Displacement of [3H]-QNB from muscarinic receptor in rat brain cortical membranes at 30 uM after 60 mins by liquid scintillation counting; type: cell membranes; details: Membrane
# Method in brief: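 Cortical membranes, 150 µg protein, with 0.1 nM [3H]-QNB in 50 mM Tris-HCl pH 7.4 at room temperature for 60 min. Non-specific binding was defined with atropine sulfate. Samples were diluted with cold 5 mM Tris-HCl, vacuum-filtered on glass fibre filters and counted by liquid scintillation.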
# [2] = target: T1, 5-hydroxytryptamine receptor 2C (Homo sapiens, UniProt P28335); assay: Displacement of [3H]-mesulergine from human 5HT2C receptor after 60 mins by liquid scintillation counting
# T1 sequence (P28335 whole entry): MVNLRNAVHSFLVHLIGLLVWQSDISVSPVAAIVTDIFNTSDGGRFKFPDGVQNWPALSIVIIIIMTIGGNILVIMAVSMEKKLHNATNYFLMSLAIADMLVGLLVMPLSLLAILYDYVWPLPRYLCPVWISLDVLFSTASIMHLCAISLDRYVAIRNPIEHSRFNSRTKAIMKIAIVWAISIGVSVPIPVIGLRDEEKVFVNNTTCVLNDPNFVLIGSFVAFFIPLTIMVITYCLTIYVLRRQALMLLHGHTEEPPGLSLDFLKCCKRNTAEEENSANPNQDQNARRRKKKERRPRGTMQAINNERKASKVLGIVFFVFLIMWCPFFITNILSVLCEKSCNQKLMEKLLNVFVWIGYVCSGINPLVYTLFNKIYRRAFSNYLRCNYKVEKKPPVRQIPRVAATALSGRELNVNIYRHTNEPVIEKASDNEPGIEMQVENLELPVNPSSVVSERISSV
# [3] = target: 5-hydroxytryptamine receptor 2A (Rattus norvegicus, UniProt P14842); assay: Displacement of [3H]-ketanserin from 5HT2A receptor in rat brain cortical membranes after 15 mins by liquid scintillation counting; type: cell membranes, Membrane
# Sequence of 5-hydroxytryptamine receptor 2A (P14842 whole entry): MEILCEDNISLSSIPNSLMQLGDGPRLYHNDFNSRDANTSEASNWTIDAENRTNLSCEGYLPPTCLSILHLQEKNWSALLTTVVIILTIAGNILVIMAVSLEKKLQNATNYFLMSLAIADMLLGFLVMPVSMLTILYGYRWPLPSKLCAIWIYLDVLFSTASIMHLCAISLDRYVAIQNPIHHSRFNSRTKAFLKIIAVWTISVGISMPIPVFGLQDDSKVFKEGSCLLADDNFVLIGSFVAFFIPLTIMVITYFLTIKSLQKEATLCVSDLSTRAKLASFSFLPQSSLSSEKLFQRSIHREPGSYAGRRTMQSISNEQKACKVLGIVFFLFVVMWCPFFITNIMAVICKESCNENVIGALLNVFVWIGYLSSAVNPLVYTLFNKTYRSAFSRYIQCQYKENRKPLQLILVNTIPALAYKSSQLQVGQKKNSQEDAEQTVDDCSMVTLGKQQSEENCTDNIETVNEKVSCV
# [4] = target: T2, 5-hydroxytryptamine receptor 1A (Rattus norvegicus, UniProt P19327); assay: Displacement of [3H]-8-OH-DPAT from 5HT1A receptor in rat brain hippocampal membranes after 15 mins by liquid scintillation counting; type: cell membranes, Membrane
# T2 sequence (P19327 whole entry): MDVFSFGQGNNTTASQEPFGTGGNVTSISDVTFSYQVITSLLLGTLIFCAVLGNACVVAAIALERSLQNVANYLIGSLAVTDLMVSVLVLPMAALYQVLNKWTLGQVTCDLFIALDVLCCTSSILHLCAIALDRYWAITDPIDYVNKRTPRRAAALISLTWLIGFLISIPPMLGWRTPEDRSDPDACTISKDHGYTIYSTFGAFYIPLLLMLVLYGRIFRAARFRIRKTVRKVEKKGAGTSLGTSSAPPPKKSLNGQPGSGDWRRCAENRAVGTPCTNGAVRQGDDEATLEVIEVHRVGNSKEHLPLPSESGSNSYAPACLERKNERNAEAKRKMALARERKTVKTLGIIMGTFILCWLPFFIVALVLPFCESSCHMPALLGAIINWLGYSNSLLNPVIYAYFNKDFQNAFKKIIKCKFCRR
# Method in brief: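 Hippocampal membranes, 40 µg protein, incubated with 1 nM [3H]-8-OH-DPAT at 37 °C for 15 min under yellow light. Buffer was 50 mM Tris-HCl pH 7.4 with 1 mM CaCl2, 1 mM MnCl2 and pargyline. Filters were soaked in 0.5% polyethyleneimine. IC50 came from nonlinear regression fitted with one or two sites. Ki by Cheng-Prusoff, using Kd from saturation experiments.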
# [5] = target: T3, D(4) dopamine receptor (Homo sapiens, UniProt P21917); assay: Displacement of [3H]-YM-09151-2 from human D4 receptor after 120 mins by liquid scintillation counting
# T3 sequence (P21917 whole entry): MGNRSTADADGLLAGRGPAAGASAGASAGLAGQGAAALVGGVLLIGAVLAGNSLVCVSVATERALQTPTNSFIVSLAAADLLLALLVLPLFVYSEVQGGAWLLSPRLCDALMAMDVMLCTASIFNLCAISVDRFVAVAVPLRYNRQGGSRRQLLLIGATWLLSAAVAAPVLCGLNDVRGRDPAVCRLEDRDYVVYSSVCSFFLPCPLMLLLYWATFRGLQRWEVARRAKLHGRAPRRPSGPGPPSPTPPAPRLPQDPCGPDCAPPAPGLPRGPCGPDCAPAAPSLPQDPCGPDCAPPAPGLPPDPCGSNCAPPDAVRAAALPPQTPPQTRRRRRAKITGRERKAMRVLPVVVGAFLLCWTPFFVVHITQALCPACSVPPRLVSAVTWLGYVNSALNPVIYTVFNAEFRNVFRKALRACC
SMILES,inhibition [1] [%],pKi [2],pKi [3],pKi [4],pKi [5]
Clc1ccc(-n2cc(CN3CCN(c4ccccc4)CC3)cn2)cc1,22,5.06,5.16,6.66,6.74
Clc1ccc(-n2cc(COCCN3CCN(c4ccccc4)CC3)cn2)cc1,11,5.09,5.60,6.96,7.00
Clc1ccc(-n2cc(COCCCN3CCN(c4ccccc4)CC3)cn2)cc1,28,5.55,6.19,6.51,5.82

# Further lines, results first:
inhibition [1] [%],pKi [2],pKi [3],pKi [4],pKi [5],SMILES
39,5.29,6.22,6.74,6.48,Clc1ccc(-n2cc(CCCN3CCN(c4ccccc4)CC3)cn2)cc1
26,5.11,6.02,6.80,5.93,Clc1ccc(-n2cc(CCCCCN3CCN(c4ccccc4)CC3)cn2)cc1
2,5.23,6.19,7.05,6.10,Clc1ccc(-n2cc(CCCCN3CCN(c4ccccc4)CC3)cn2)cc1
